In ChEMBL document CHEMBL1142721, “Nanomolar inhibitors of CNS epinephrine biosynthesis: (R)-(+)-3-fluoromethyl-7-(N-substituted aminosulfonyl)-1,2,3,4-tetrahydroisoquinolines as potent and highly selective inhibitors of phenylethanolamine N-methyltransferase1” (J Med Chem, 2005) one finds Ki data, which are given here for 17 compounds.

The target in this experiment is T1, Alpha-2A adrenergic receptor (Rattus norvegicus, UniProt P22909).
T1 sequence (P22909 whole entry): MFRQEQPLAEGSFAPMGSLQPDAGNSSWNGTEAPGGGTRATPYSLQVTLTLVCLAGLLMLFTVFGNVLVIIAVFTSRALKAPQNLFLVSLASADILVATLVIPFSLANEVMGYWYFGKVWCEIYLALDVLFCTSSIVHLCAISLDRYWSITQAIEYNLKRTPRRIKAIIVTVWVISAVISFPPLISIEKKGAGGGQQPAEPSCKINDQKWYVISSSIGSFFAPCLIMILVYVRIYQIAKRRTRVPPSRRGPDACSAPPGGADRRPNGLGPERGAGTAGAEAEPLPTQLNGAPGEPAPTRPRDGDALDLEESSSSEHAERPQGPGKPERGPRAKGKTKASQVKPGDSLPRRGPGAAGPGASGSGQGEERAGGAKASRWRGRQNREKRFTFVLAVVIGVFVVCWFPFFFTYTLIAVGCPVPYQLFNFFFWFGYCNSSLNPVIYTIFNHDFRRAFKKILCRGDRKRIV
Kind of experiment: In vitro binding affinity against rat Alpha-2 adrenergic receptor using [3H]clonidine. The procedure, abridged:
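Rat cortex membranes (male Sprague-Dawley) washed by three 50 000 × g spins in ice-cold 50 mM Tris/HCl pH 7.7. Incubated with [3H]clonidine at 2.0 nM final, 25 °C, 30 min. Bound ligand recovered on GF/B filters and counted. Nonspecific binding set with 2 µM phentolamine. Quadruplicate, 5 concentrations over a 16-fold range. IC50 from log-probit analysis, converted by Ki = IC50/(1 + [clonidine]/KD).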
The Ki is the equilibrium dissociation constant of an inhibitor or competing ligand from its target. Read a low Ki as tighter binding. As for `O=S(=O)(Nc1ccc(Cl)cc1)c1ccc2c(c1)CN[C@H](CF)C2`, the Ki turned out to be 150 µM.
The figure for `O=S(=O)(Nc1ccc(Cl)cc1)c1ccc2c(c1)CN[C@@H](CF)C2` is 140 µM; for `COCCCNS(=O)(=O)c1ccc2c(c1)CN[C@@H](CF)C2` it is 680 µM.
For the compound `CCNS(=O)(=O)c1ccc2c(c1)CN[C@@H](CF)C2`, the Ki was 550 µM.
On to `O=S(=O)(NCCC(F)(F)F)c1ccc2c(c1)CN[C@@H](CF)C2`, for which the Ki amounted to 670 µM.
For `O=S(=O)(NCCC(F)(F)F)c1ccc2c(c1)CNC(CF)C2` (configuration not stated) the value was 660 µM.
For `O=S(=O)(c1ccc2c(c1)CN[C@@H](CF)C2)N1CCSCC1` the value was 200 µM.
`CCCNS(=O)(=O)c1ccc2c(c1)CN[C@@H](CF)C2` returned an inhibition constant Ki of 570 µM.
The figure for `NS(=O)(=O)c1ccc2c(c1)CN[C@@H](CF)C2` is 700 µM.
The figure for `O=S(=O)(NCC(F)(F)F)c1ccc2c(c1)CN[C@@H](CF)C2` is 1000 µM; for `CCNS(=O)(=O)c1ccc2c(c1)CNC(CF)C2` (racemic) it is 550 µM.
`COCCCNS(=O)(=O)c1ccc2c(c1)CNC(CF)C2` (racemic): the Ki came out at 750 µM.
The figure for `O=S(=O)(NCC(F)(F)F)c1ccc2c(c1)CNC(CF)C2` (racemic) is 1200 µM; for `O=S(=O)(Nc1ccc(Cl)cc1)c1ccc2c(c1)CNC(CF)C2` (racemic) it is 140 µM; for `O=S(=O)(c1ccc2c(c1)CNC(CF)C2)N1CCSCC1` (racemic) it is 190 µM.
For `CCCNS(=O)(=O)c1ccc2c(c1)CNC(CF)C2` (racemic) the value was 610 µM.
For `NS(=O)(=O)c1ccc2c(c1)CNC(CF)C2` (racemic) the value was 680 µM.
